In brackets after ≈: the same amount, converted by molar mass. Activity calls are given as the source filed them. The rule behind the calls is not given here.
Assays:
[1] = Inhibition of purified beta-lactamase CTX-M-14 (unknown origin) using nitrocefin as substrate preincubated for 10 mins followed by substrate addition
How it was run: (§1)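 Test compound was preincubated 10 min with enzyme, then substrate was added and optical density was followed over time to determine Ki (μM). CTX-M-14 (class A), Oxa-48 (class D) and NDM-1 (class B) were purified enzymes; VIM-1 (class B) was a lysate. NDM-1 used imipenem as substrate; the other three used nitrocefin.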

[2] = Inhibition of purified beta-lactamase Oxa-48 (unknown origin) using nitrocefin as substrate preincubated for 10 mins followed by substrate addition; how it was run: as §1
[3] = Inhibition of purified beta-lactamase NDM-1 (unknown origin) using imipenem as substrate preincubated for 10 mins followed by substrate addition; how it was run: as §1
[4] = Inhibition of beta-lactamase VIM-1 lysate (unknown origin) using nitrocefin as substrate preincubated for 10 mins followed by substrate addition; how it was run: as §1
[5] = test system: Mycobacterium tuberculosis; assay: Antituberculosis activity against Mycobacterium tuberculosis H37Rv in 7H12 medium incubated for 4 days by Microplate Alamar Blue assay; type: functional; conditions: 96 h
How it was run: (§2)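 MICs in μM were determined against M. tuberculosis H37Rv by Microplate Alamar Blue assay. Line 2 used 7H12 medium, which is 7H9 medium plus casitone, palmitic acid, albumin and catalase.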

[6] = test system: Mycobacterium tuberculosis; assay: Antituberculosis activity against Mycobacterium tuberculosis H37Rv in glycerol-alanine salts medium incubated for 4 days by Microplate Alamar Blue assay; type: functional; conditions: 96 h; how it was run: as §2
[7] = test system: Mycolicibacterium vaccae; assay: Antibacterial activity against Mycobacterium vaccae IMET 10670 incubated for 18 to 24 hrs measured after 24 to 48 hrs by agar diffusion assay; type: functional, organism-based
How it was run: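 Kirby–Bauer agar diffusion assay; the read-out is the diameter of the inhibition zone in mm.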

| Compound | Ki [1] [µM] | Ki [2] [µM] | Ki [3] [µM] | Ki [4] [µM] | MIC [5] [µM] | MIC [6] [µM] | Activity [7] |
| --- | --- | --- | --- | --- | --- | --- | --- |
| CC(=O)O[C@@H]1NC(=O)[C@H]1NC(=O)COc1ccccc1 | > 160 | > 160 | 5.87 | > 160 | – | – | – |
| C[C@@H](O[Si](C)(C)C(C)(C)C)[C@H]1C(=O)N[C@@H]1N(OCc1ccccc1)C(=O)c1ccccc1 | 0.25 | > 160 | > 160 | > 160 | > 100 | > 100 | – |
| CSN1C(=O)[C@H]([C@@H](C)O[Si](C)(C)C(C)(C)C)[C@H]1N(OCc1ccccc1)C(=O)c1ccccc1 | 0.4 | > 160 | > 160 | > 160 | 10.3 (≈ 5.14 µg/mL) | 0.753 | inactive |
| C[C@@H](O)[C@H]1C(=O)N[C@@H]1N(OCc1ccccc1)C(=O)c1ccccc1 | > 160 | > 160 | > 160 | > 160 | > 100 | > 100 | – |
| CSN1C(=O)[C@@H](NC(=O)Cc2ccccc2)[C@@H]1OC(C)=O | – | – | – | – | 47.6 (≈ 14.7 µg/mL) | 10.7 | – |
| C[C@@H](O[Si](C)(C)C(C)(C)C)[C@H]1C(=O)N[C@@H]1N(O)C(=O)c1ccccc1 | 0.32 | > 160 | > 160 | > 160 | > 50 | > 50 | – |
| O=C(Cc1ccccc1)N[C@@H]1C(=O)N[C@H]1N(OCc1ccccc1)C(=O)c1ccccc1 | > 160 | > 160 | 5.54 | > 160 | > 100 | 6.05 | – |
| O=C(COc1ccccc1)N[C@@H]1C(=O)N[C@H]1N(OCc1ccccc1)C(=O)c1ccccc1 | 0.05 | > 160 | > 160 | > 160 | 5.93 (≈ 2.64 µg/mL) | < 0.195 | – |
| C=CCON(C(=O)c1ccc([N+](=O)[O-])cc1)C1CC(=O)N1SC (racemic) | 0.64 | > 160 | 0.03 | 22.7 | – | – | – |
| CSN1C(=O)CC1N(OCc1ccccc1)C(=O)c1ccc([N+](=O)[O-])cc1 (racemic) | > 160 | > 160 | 0.97 | > 160 | > 100 | 24.2 | – |
| CCOc1ccc(C(=O)N(OCc2ccccc2)C2CC(=O)N2)cc1 (racemic) | > 160 | > 160 | > 160 | > 160 | > 100 | 49.3 | – |
| CSN1C(=O)[C@@H](NC(=O)Cc2ccccc2)[C@@H]1N(OCc1ccccc1)C(=O)c1ccccc1 (racemic) | > 160 | 1.95 | 0.07 | 2.86 | 47.3 (≈ 22.5 µg/mL) | 11.6 | – |
| CSN1C(=O)CC1N(OCc1ccccc1)C(=O)c1cc([N+](=O)[O-])cc(C(F)(F)F)c1 (racemic) | – | – | – | – | 23.4 (≈ 10.6 µg/mL) | 5.92 | – |
| C=CCON(C(=O)c1ccc([N+](=O)[O-])cc1)C1CC(=O)N1 (racemic) | > 160 | > 160 | > 160 | > 160 | – | – | – |
| CSN1C(=O)[C@@H](NC(=O)COc2ccccc2)[C@@H]1N(OCc1ccccc1)C(=O)c1ccccc1 (racemic) | > 160 | > 160 | 0.06 | > 160 | 6 (≈ 2.95 µg/mL) | > 50 | inactive |
| CSN1C(=O)[C@@H](NC(=O)COc2ccccc2)[C@@H]1N(OCc1ccccc1)C(=O)c1cc([N+](=O)[O-])cc(C(F)(F)F)c1 (racemic) | > 160 | > 160 | 0.15 | > 160 | > 100 | 64.1 | – |
| CC(C)(C)[Si](C)(C)ON(C(=O)c1ccccc1)[C@@H]1NC(=O)[C@H]1NC(=O)COc1ccccc1 (racemic) | > 160 | > 160 | 0.96 | 31.2 | – | – | – |
| CC(C)(C)[Si](C)(C)N1C(=O)CC1N(OCc1ccccc1)C(=O)c1ccccc1 (racemic) | > 160 | 1.72 | > 160 | > 160 | 49.2 (≈ 20.2 µg/mL) | 0.28 | inactive |
| CCOc1ccc(C(=O)N(OCc2ccccc2)C2CC(=O)N2SC)cc1 (racemic) | > 160 | > 160 | 0.07 | > 160 | > 100 | 34.8 | – |
| CSN1C(=O)CC1N(OCc1ccccc1)C(=O)c1ccccc1 (racemic) | – | – | – | – | > 50 | 17.9 | – |
| C=CCON(C(=O)c1cc([N+](=O)[O-])cc(C(F)(F)F)c1)C1CC(=O)N1SC (racemic) | > 160 | > 160 | 0.04 | 59.3 | – | – | – |
| C=CCON(C(=O)c1cc([N+](=O)[O-])cc(C(F)(F)F)c1)C1CC(=O)N1 (racemic) | > 160 | 1.93 | > 160 | > 160 | – | – | – |
| O=C1CC(N(OCc2ccccc2)C(=O)c2cc([N+](=O)[O-])cc(C(F)(F)F)c2)N1 (racemic) | – | – | – | – | 44.7 (≈ 18.3 µg/mL) | 30.3 | – |
| C[C@H]1COC2(CCN(c3nc(=O)c4cc(C(F)(F)F)cc([N+](=O)[O-])c4s3)CC2)O1 [BTZ-043] | – | – | – | – | < 0.004 | < 0.004 | – |
| CO[C@H]1/C=C/O[C@@]2(C)Oc3c(C)c(O)c4c(O)c(c(/C=N/N5CCN(C)CC5)c(O)c4c3C2=O)NC(=O)/C(C)=C\C=C\[C@H](C)[C@H](O)[C@@H](C)[C@@H](O)[C@@H](C)[C@H](OC(C)=O)[C@@H]1C [RIFAMPIN] | – | – | – | – | 0.05 (≈ 0.0411 µg/mL) | 0.04 | – |
